{"source": "ChEMBL document CHEMBL5303300", "about": "“EUbOPEN Chemogenomics Library - Multiplex” (2023)", "key": {"[1]": {"system": "Fibroblast", "assay": "Multiplex assay against human fibroblast", "assay_type": "toxicity, cell-based", "conditions": "number of replicates 2", "in_short": "(§1)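 Tubulin, mitochondrial-mass and membrane-permeability phenotypes are per cents of healthy-nucleus cells. Cells were gated by CellPathfinder machine learning into Hoechst high-intensity objects or normal cells, normal cells into healthy, pyknosed or fragmented nuclei, and pyknosed cells into mitotic or apoptotic. Before that, live cells stained at seeding with Hoechst33342, BioTracker Green Microtubule Cytoskeleton Dye, MitoTracker Red and Annexin V Alexa Fluor 680 were imaged on a CQ1 microscope at 37°C and 5% CO2 after compound addition.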"}, "[2]": {"system": "HEK-293T", "assay": "Multiplex assay against HEK293T", "assay_type": "toxicity, cell-based", "conditions": "human, number of replicates 2", "in_short": "as §1"}, "[3]": {"conditions": "24 h, 10 µM, compound concentration 10 uM"}, "[4]": {"conditions": "48 h, 1 µM, compound concentration 1 uM"}, "[5]": {"conditions": "48 h, 10 µM, compound concentration 10 uM"}, "[6]": {"conditions": "12 h, 1 µM, compound concentration 1 uM"}, "[7]": {"conditions": "12 h, 10 µM, compound concentration 10 uM"}, "[8]": {"conditions": "24 h, 1 µM, compound concentration 1 uM"}}, "note": "Several values for one entry are separate records, joined by “and”; a condition that tells them apart may be missing. Equal values may be shown once.", "data": [{"smiles": "COc1ccc(NC(=O)c2ccc(-c3ccc(-c4noc(C)n4)cc3C)cc2)cc1OCCN(C)C.Cl", "values": [{"measurement": "Population Mitochondria Different-Phenotype (%)", "setting": "[1]; [3]", "result": "38% and 83%"}, {"measurement": "Population Mitotic Cells (%)", "setting": "[1]; [3]", "result": "5% and 9%"}, {"measurement": "Population Normal (%)", "setting": "[1]; [3]", "result": 100, "unit": "%"}, {"measurement": "Population Pyknosed Nuclei (%)", "setting": "[1]; [3]", "result": "69% and 62%"}, {"measurement": "Population Tubulin-Different-Phenotype (%)", "setting": "[1]; [3]", "result": "72% and 66%"}, {"measurement": "Total Cell Count", "setting": "[1]; [3]", "result": "108 and 116"}, {"measurement": "Population Apoptotic (%)", "setting": "[1]; [4]", "result": "86% and 73%"}, {"measurement": "Population Fragmented Nuclei (%)", "setting": "[1]; [4]", "result": "25% and 32%"}, {"measurement": "Population Healthy Nuclei (%)", "setting": "[1]; [4]", "result": "62% and 60%"}, {"measurement": "Population Hoechst High Intensity Objects (%)", "setting": "[1]; [4]", "result": "0% and 1%"}, {"measurement": "Population Membrane Permeable-Phenotype (%)", "setting": "[1]; [4]", "result": "6% and 1%"}, {"measurement": "Population Mitochondria Different-Phenotype (%)", "setting": "[1]; [4]", "result": "6% and 5%"}, {"measurement": "Population Mitotic Cells (%)", "setting": "[1]; [4]", "result": "13% and 26%"}, {"measurement": "Population Normal (%)", "setting": "[1]; [4]", "result": "100% and 98%"}, {"measurement": "Population Pyknosed Nuclei (%)", "setting": "[1]; [4]", "result": "12% and 6%"}, {"measurement": "Population Tubulin-Different-Phenotype (%)", "setting": "[1]; [4]", "result": "36% and 23%"}, {"measurement": "Total Cell Count", "setting": "[1]; [4]", "result": "191 and 281"}, {"measurement": "Population Apoptotic (%)", "setting": "[1]; [5]", "result": "95% and 96%"}, {"measurement": "Population Fragmented Nuclei (%)", "setting": "[1]; [5]", "result": "20% and 25%"}, {"measurement": "Population Healthy Nuclei (%)", "setting": "[1]; [5]", "result": "15% and 7%"}, {"measurement": "Population Hoechst High Intensity Objects (%)", "setting": "[1]; [5]", "result": 0, "unit": "%"}, {"measurement": "Population Mitochondria Different-Phenotype (%)", "setting": "[1]; [5]", "result": "18% and 25%"}, {"measurement": "Population Mitotic Cells (%)", "setting": "[1]; [5]", "result": 4, "unit": "%"}, {"measurement": "Population Normal (%)", "setting": "[1]; [5]", "result": 100, "unit": "%"}, {"measurement": "Population Pyknosed Nuclei (%)", "setting": "[1]; [5]", "result": "63% and 66%"}, {"measurement": "Population Tubulin-Different-Phenotype (%)", "setting": "[1]; [5]", "result": "81% and 87%"}, {"measurement": "Total Cell Count", "setting": "[1]; [5]", "result": "102 and 112"}, {"measurement": "Population Apoptotic (%)", "setting": "[2]; [6]", "result": "44% and 57%"}, {"measurement": "Population Fragmented Nuclei (%)", "setting": "[2]; [6]", "result": 3, "unit": "%"}, {"measurement": "Population Healthy Nuclei (%)", "setting": "[2]; [6]", "result": "84% and 81%"}, {"measurement": "Population Hoechst High Intensity Objects (%)", "setting": "[2]; [6]", "result": "6% and 8%"}, {"measurement": "Population Membrane Permeable-Phenotype (%)", "setting": "[2]; [6]", "result": "3% and 4%"}, {"measurement": "Population Mitochondria Different-Phenotype (%)", "setting": "[2]; [6]", "result": "26% and 29%"}, {"measurement": "Population Mitotic Cells (%)", "setting": "[2]; [6]", "result": "55% and 42%"}, {"measurement": "Population Normal (%)", "setting": "[2]; [6]", "result": "93% and 91%"}, {"measurement": "Population Pyknosed Nuclei (%)", "setting": "[2]; [6]", "result": "11% and 15%"}, {"measurement": "Population Tubulin-Different-Phenotype (%)", "setting": "[2]; [6]", "result": "80% and 75%"}, {"measurement": "Total Cell Count", "setting": "[2]; [6]", "result": "604 and 505"}, {"measurement": "Population Apoptotic (%)", "setting": "[2]; [7]", "result": "83% and 80%"}, {"measurement": "Population Fragmented Nuclei (%)", "setting": "[2]; [7]", "result": "5% and 4%"}, {"measurement": "Population Healthy Nuclei (%)", "setting": "[2]; [7]", "result": "51% and 50%"}, {"measurement": "Population Hoechst High Intensity Objects (%)", "setting": "[2]; [7]", "result": "19% and 18%"}, {"measurement": "Population Membrane Permeable-Phenotype (%)", "setting": "[2]; [7]", "result": "4% and 1%"}, {"measurement": "Population Mitochondria Different-Phenotype (%)", "setting": "[2]; [7]", "result": "74% and 77%"}, {"measurement": "Population Mitotic Cells (%)", "setting": "[2]; [7]", "result": "16% and 19%"}, {"measurement": "Population Normal (%)", "setting": "[2]; [7]", "result": "80% and 81%"}, {"measurement": "Population Pyknosed Nuclei (%)", "setting": "[2]; [7]", "result": "43% and 44%"}, {"measurement": "Population Tubulin-Different-Phenotype (%)", "setting": "[2]; [7]", "result": "87% and 90%"}, {"measurement": "Total Cell Count", "setting": "[2]; [7]", "result": "326 and 269"}, {"measurement": "Population Apoptotic (%)", "setting": "[2]; [8]", "result": "55% and 64%"}, {"measurement": "Population Fragmented Nuclei (%)", "setting": "[2]; [8]", "result": 5, "unit": "%"}, {"measurement": "Population Healthy Nuclei (%)", "setting": "[2]; [8]", "result": "84% and 81%"}, {"measurement": "Population Hoechst High Intensity Objects (%)", "setting": "[2]; [8]", "result": "6% and 11%"}, {"measurement": "Population Membrane Permeable-Phenotype (%)", "setting": "[2]; [8]", "result": "6% and 3%"}, {"measurement": "Population Mitochondria Different-Phenotype (%)", "setting": "[2]; [8]", "result": 19, "unit": "%"}, {"measurement": "Population Mitotic Cells (%)", "setting": "[2]; [8]", "result": "44% and 35%"}, {"measurement": "Population Normal (%)", "setting": "[2]; [8]", "result": "93% and 88%"}, {"measurement": "Population Pyknosed Nuclei (%)", "setting": "[2]; [8]", "result": "10% and 13%"}, {"measurement": "Population Tubulin-Different-Phenotype (%)", "setting": "[2]; [8]", "result": "66% and 62%"}, {"measurement": "Total Cell Count", "setting": "[2]; [8]", "result": "768 and 603"}, {"measurement": "Population Apoptotic (%)", "setting": "[2]; [3]", "result": "82% and 89%"}, {"measurement": "Population Fragmented Nuclei (%)", "setting": "[2]; [3]", "result": 6, "unit": "%"}, {"measurement": "Population Healthy Nuclei (%)", "setting": "[2]; [3]", "result": "32% and 33%"}, {"measurement": "Population Hoechst High Intensity Objects (%)", "setting": "[2]; [3]", "result": "23% and 19%"}, {"measurement": "Population Membrane Permeable-Phenotype (%)", "setting": "[2]; [3]", "result": "6% and 0%"}, {"measurement": "Population Mitochondria Different-Phenotype (%)", "setting": "[2]; [3]", "result": "74% and 77%"}, {"measurement": "Population Mitotic Cells (%)", "setting": "[2]; [3]", "result": "17% and 10%"}, {"measurement": "Population Normal (%)", "setting": "[2]; [3]", "result": "76% and 80%"}, {"measurement": "Population Pyknosed Nuclei (%)", "setting": "[2]; [3]", "result": 60, "unit": "%"}, {"measurement": "Population Tubulin-Different-Phenotype (%)", "setting": "[2]; [3]", "result": "74% and 86%"}, {"measurement": "Total Cell Count", "setting": "[2]; [3]", "result": "296 and 269"}, {"measurement": "Population Apoptotic (%)", "setting": "[2]; [4]", "result": "43% and 51%"}, {"measurement": "Population Fragmented Nuclei (%)", "setting": "[2]; [4]", "result": "10% and 8%"}, {"measurement": "Population Healthy Nuclei (%)", "setting": "[2]; [4]", "result": "84% and 83%"}, {"measurement": "Population Hoechst High Intensity Objects (%)", "setting": "[2]; [4]", "result": "9% and 10%"}, {"measurement": "Population Membrane Permeable-Phenotype (%)", "setting": "[2]; [4]", "result": 5, "unit": "%"}, {"measurement": "Population Mitochondria Different-Phenotype (%)", "setting": "[2]; [4]", "result": "3% and 6%"}, {"measurement": "Population Mitotic Cells (%)", "setting": "[2]; [4]", "result": "56% and 48%"}, {"measurement": "Population Normal (%)", "setting": "[2]; [4]", "result": "90% and 89%"}, {"measurement": "Population Pyknosed Nuclei (%)", "setting": "[2]; [4]", "result": "4% and 8%"}, {"measurement": "Population Tubulin-Different-Phenotype (%)", "setting": "[2]; [4]", "result": "40% and 41%"}, {"measurement": "Total Cell Count", "setting": "[2]; [4]", "result": "1630 and 1219"}, {"measurement": "Population Apoptotic (%)", "setting": "[2]; [5]", "result": "86% and 92%"}, {"measurement": "Population Fragmented Nuclei (%)", "setting": "[2]; [5]", "result": "8% and 7%"}, {"measurement": "Population Healthy Nuclei (%)", "setting": "[2]; [5]", "result": "24% and 19%"}, {"measurement": "Population Hoechst High Intensity Objects (%)", "setting": "[2]; [5]", "result": "28% and 22%"}, {"measurement": "Population Membrane Permeable-Phenotype (%)", "setting": "[2]; [5]", "result": "3% and 2%"}, {"measurement": "Population Mitochondria Different-Phenotype (%)", "setting": "[2]; [5]", "result": "72% and 70%"}, {"measurement": "Population Mitotic Cells (%)", "setting": "[2]; [5]", "result": "13% and 7%"}, {"measurement": "Population Normal (%)", "setting": "[2]; [5]", "result": "71% and 77%"}, {"measurement": "Population Pyknosed Nuclei (%)", "setting": "[2]; [5]", "result": "66% and 72%"}, {"measurement": "Population Tubulin-Different-Phenotype (%)", "setting": "[2]; [5]", "result": "84% and 87%"}, {"measurement": "Total Cell Count", "setting": "[2]; [5]", "result": "289 and 271"}]}]}
